Results as given in ChEMBL document CHEMBL1177681, “Hybrid diarylbenzopyrimidine non-nucleoside reverse transcriptase inhibitors as promising new leads for improved anti-HIV-1 chemotherapy” (Bioorg Med Chem, 2010).

Assays:
[1] = system: Human immunodeficiency virus 1; assay: Antiviral activity against wild type HIV1 3B infected in human MT4 cells assessed as protection against virus-induced cytopathogenicity after 4 days by MTT assay; format: functional, organism-based; conditions: Human immunodeficiency virus 1, 3B, MT4, 96 h
Summary of the method: (§1)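 MT-4 cells at 1 × 10⁵ cells/mL infected at multiplicity of infection 0.02, then immediately plated onto serial dilutions of compound (DMSO stocks of 50 mM or higher). After 4 days at 37 °C, viable cells counted by MTT. […] Virus stocks titrated in MT-4 cells as CCID50.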

[2] = system: Human immunodeficiency virus 2; assay: Antiviral activity against wild type HIV2 ROD infected in human MT4 cells assessed as protection against virus-induced cytopathogenicity after 4 days by MTT assay; format: functional, organism-based; conditions: Human immunodeficiency virus 2, ISOLATE ROD, MT4, 96 h; summary of the method: as §1
[3] = Cytotoxicity against human MT4 cells after 4 days by MTT assay; format: cell-based
Summary of the method: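 Uninfected MT-4 cells were run in parallel with the antiviral plates and exposed to serial compound dilutions (DMSO stocks of 50 mM or higher) for 4 days at 37 °C. Viability was read by MTT.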

[4] = Selectivity index, CC50 for human MT4 cells to EC50 for wild type HIV1 3B; format: toxicity, cell-based; conditions: read-out: Ratio CC50/EC50
Summary of the method: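 Selectivity index is calculated as CC50 in uninfected MT-4 cells divided by EC50 against HIV-1 IIIB. Both come from parallel 4-day MTT readings at 37 °C, with infection at multiplicity of infection 0.02.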

[5] = system: Human immunodeficiency virus 1; assay: Antiviral activity against HIV1 with reverse transcriptase K103N, Y181C mutant infected in human MT4 cells assessed as protection against virus-induced cytopathogenicity after 4 days by MTT assay; format: functional, organism-based; conditions: Human immunodeficiency virus 1, MT4, 96 h
Summary of the method: (§2)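 MT-4 cells at 1 × 10⁵ cells/mL were infected with the mutant HIV-1 at a multiplicity of infection of 0.02. Virus stocks were titred in MT-4 cells as CCID₅₀. Cells were plated at once onto serial compound dilutions, with DMSO stocks at 50 mM or higher. After 4 days at 37 °C, viable cells were counted by MTT. EC₅₀ is the concentration giving 50% protection from viral cytopathicity.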

[6] = system: Human immunodeficiency virus 1; assay: Antiviral activity against wild type HIV1 LAI infected in human MT4 cells assessed as protection against virus-induced cytopathogenicity after 4 days by MTT assay; format: functional, organism-based; conditions: Human immunodeficiency virus 1, LAI, MT4, 96 h
[7] = system: Human immunodeficiency virus 1; assay: Antiviral activity against HIV1 with reverse transcriptase E138K mutant infected in human MT4 cells assessed as protection against virus-induced cytopathogenicity after 4 days by MTT assay; format: functional, organism-based; conditions: Human immunodeficiency virus 1, MT4, 96 h; summary of the method: as §2
[8] = system: Human immunodeficiency virus 1; assay: Antiviral activity against HIV1 with reverse transcriptase L100I mutant infected in human MT4 cells assessed as protection against virus-induced cytopathogenicity after 4 days by MTT assay; format: functional, organism-based; conditions: Human immunodeficiency virus 1, MT4, 96 h; summary of the method: as §2
[9] = system: Human immunodeficiency virus 1; assay: Antiviral activity against HIV1 with reverse transcriptase K103N mutant infected in human MT4 cells assessed as protection against virus-induced cytopathogenicity after 4 days by MTT assay; format: functional, organism-based; conditions: Human immunodeficiency virus 1, MT4, 96 h
[10] = system: Human immunodeficiency virus 1; assay: Antiviral activity against HIV1 with reverse transcriptase Y181C mutant infected in human MT4 cells assessed as protection against virus-induced cytopathogenicity after 4 days by MTT assay; format: functional, organism-based; conditions: Human immunodeficiency virus 1, MT4, 96 h; summary of the method: as §2
[11] = system: Human immunodeficiency virus 1; assay: Antiviral activity against HIV1 with reverse transcriptase Y188L mutant infected in human MT4 cells assessed as protection against virus-induced cytopathogenicity after 4 days by MTT assay; format: functional, organism-based; conditions: Human immunodeficiency virus 1, MT4, 96 h; summary of the method: as §2
[12] = system: Human immunodeficiency virus 1; assay: Antiviral activity against HIV1 with reverse transcriptase F227L, V106A mutant infected in human MT4 cells assessed as protection against virus-induced cytopathogenicity after 4 days by MTT assay; format: functional, organism-based; conditions: Human immunodeficiency virus 1, MT4, 96 h; summary of the method: as §2
[13] = system: Human immunodeficiency virus 1; assay: Ratio of compound EC50 to nevirapine EC50 for wild type HIV1 3B; format: functional
[14] = system: Human immunodeficiency virus 1; assay: Ratio of compound EC50 to delavirdine EC50 for wild type HIV1 3B; format: functional
[15] = system: Human immunodeficiency virus 1; assay: Ratio of compound EC50 to efavirenz EC50 for HIV1 with reverse transcriptase Y188L mutant; format: functional

Structure (SMILES) | EC50 [1] | EC50 [2] | CC50 at 96 h [3] | selectivity ratio [4] | EC50 [5] | EC50 [6] | EC50 [7] | EC50 [8] | EC50 [9] | EC50 [10] | EC50 [11] | EC50 [12] | Ratio [13] | Ratio [14] | Ratio [15]
N#Cc1ccc(Nc2nc(Oc3ccccc3)c3ccccc3n2)cc1 | 1330 nM | > 369000 nM | 370000 nM | > 279 | – | – | – | – | – | – | – | – | – | – | –
Cc1ccccc1Oc1nc(Nc2ccc(C#N)cc2)nc2ccccc12 | 57 nM | > 355000 nM | 355000 nM | > 6210 | – | – | – | – | – | – | – | – | – | – | –
Cc1cccc(Oc2nc(Nc3ccc(C#N)cc3)nc3ccccc23)c1 | 823 nM | > 355000 nM | 355000 nM | > 436 | – | – | – | – | – | – | – | – | – | – | –
COc1ccccc1Oc1nc(Nc2ccc(C#N)cc2)nc2ccccc12 | 120 nM | > 26000 nM | 150000 nM | 1260 | – | – | – | – | – | – | – | – | – | – | –
Cc1ccc(Oc2nc(Nc3ccc(C#N)cc3)nc3ccccc23)cc1 | 105 nM | > 86000 nM | 87000 nM | 831 | – | – | – | – | – | – | – | – | – | – | –
N#Cc1ccc(Nc2nc(Oc3ccccc3Cl)c3ccccc3n2)cc1 | 37 nM | > 37000 nM | 38000 nM | 982 | – | – | – | – | – | – | – | – | – | – | –
N#Cc1ccc(Nc2nc(Oc3ccc(F)cc3)c3ccccc3n2)cc1 | 590 nM | > 351000 nM | > 351000 nM | > 607 | – | – | – | – | – | – | – | – | – | – | –
N#Cc1ccc(Nc2nc(Oc3ccc(Cl)cc3)c3ccccc3n2)cc1 | 190 nM | > 197000 nM | 198000 nM | 1040 | – | – | – | – | – | – | – | – | – | – | –
N#Cc1ccc(Nc2nc(Oc3ccc(Br)cc3)c3ccccc3n2)cc1 | 264 nM | > 214000 nM | 215000 nM | 810 | – | – | – | – | – | – | – | – | – | – | –
COc1ccc(Oc2nc(Nc3ccc(C#N)cc3)nc3ccccc23)cc1 | 190 nM | > 339000 nM | 340000 nM | > 1790 | > 339000 nM | – | – | – | – | – | – | – | – | – | –
N#Cc1ccc(Nc2nc(Oc3ccc(Cl)cc3Cl)c3ccccc3n2)cc1 | 23 nM | > 31000 nM | 32000 nM | 1410 | > 31000 nM | – | – | – | – | – | – | – | – | – | –
N#Cc1ccc(Nc2nc(Oc3c(Cl)cc(Cl)cc3Cl)c3ccccc3n2)cc1 | 21 nM | > 55000 nM | 56000 nM | 2630 | 1500 nM | – | – | – | – | – | – | – | – | – | –
Cc1cccc(C)c1Oc1nc(Nc2ccc(C#N)cc2)nc2ccccc12 | 23 nM | ≥ 10000 nM | 35000 nM | 1510 | 530 nM | – | – | – | – | – | – | – | – | – | –
Cc1cc(C)c(Oc2nc(Nc3ccc(C#N)cc3)nc3ccccc23)c(C)c1 | 11 nM | > 34000 nM | > 34000 nM | > 3220 | 2000 nM | – | – | – | – | – | – | – | – | – | –
Cc1cc(Br)cc(Br)c1Oc1nc(Nc2ccc(C#N)cc2)nc2ccccc12 | 19 nM | ≥ 14000 nM | 150000 nM | 7930 | 350 nM | – | – | – | – | – | – | – | – | – | –
Cc1cc(Br)c(Oc2nc(Nc3ccc(C#N)cc3)nc3ccccc23)c(Br)c1 | 20 nM | ≥ 4600 nM | 25000 nM | 1280 | 590 nM | – | – | – | – | – | – | – | – | – | –
N#Cc1ccc(Nc2nc(Oc3c(Br)cc(Br)cc3Br)c3ccccc3n2)cc1 | 28 nM | ≥ 8600 nM | 58000 nM | 2120 | 930 nM | – | – | – | – | – | – | – | – | – | –
CCOc1cc(C#N)cc(Cl)c1Oc1nc(Nc2ccc(C#N)cc2)nc2ccccc12 | 7.5 nM | > 21000 nM | 22000 nM | 2970 | 290 nM | – | – | – | – | – | – | – | – | – | –
COc1cc(C#N)ccc1Oc1nc(Nc2ccc(C#N)cc2)nc2ccccc12 | 33 nM | > 140000 nM | ≥ 140000 nM | 64200 | > 140000 nM | – | – | – | – | – | – | – | – | – | –
COc1cc(C#N)cc(OC)c1Oc1nc(Nc2ccc(C#N)cc2)nc2ccccc12 | 8.7 nM | > 194000 nM | 194000 nM | 22000 | 920 nM | – | – | – | – | – | – | – | – | – | –
CCOc1cc(C#N)cc(OCC)c1Oc1nc(Nc2ccc(C#N)cc2)nc2ccccc12 | 16 nM | > 108000 nM | 108000 nM | 6770 | > 108000 nM | – | – | – | – | – | – | – | – | – | –
CCCOc1cc(C#N)cc(OC)c1Oc1nc(Nc2ccc(C#N)cc2)nc2ccccc12 | 13 nM | > 5200 nM | 5200 nM | 408 | > 5200 nM | – | – | – | – | – | – | – | – | – | –
CCCOc1cc(C#N)cc(OCC)c1Oc1nc(Nc2ccc(C#N)cc2)nc2ccccc12 | 58 nM | > 122000 nM | 123000 nM | 2080 | > 122000 nM | – | – | – | – | – | – | – | – | – | –
Cc1cc(C#N)cc(C)c1Oc1nc(Nc2ccc(C#N)cc2)nc2ccccc12 | 1.8 nM | 32000 nM | 203000 nM | 112000 | 60 nM | 2.3 nM | 11 nM | 18 nM | ≤ 3.6 nM | 31 nM | 36 nM | 107 nM | 731 | 266 | 6
Cc1cc(C#N)cc(C)c1Oc1nc(Nc2ccc(C#N)cc2)nc2ccc(Cl)cc12 | 8.5 nM | > 117000 nM | 117000 nM | 13800 | 700 nM | – | – | – | – | – | – | – | – | – | –
COc1cc(C#N)cc(Cl)c1Oc1nc(Nc2ccc(C#N)cc2)nc2ccccc12 | 4.7 nM | > 219000 nM | 220000 nM | 46900 | 160 nM | 5.4 nM | 12 nM | 110 nM | ≤ 5.4 nM | 49 nM | 280 nM | 467 nM | – | – | –
CC(C)Nc1cccnc1N1CCN(C(=O)c2cc3cc(NS(C)(=O)=O)ccc3[nH]2)CC1 [DELAVIRDINE] | 479 nM | – | > 43000 nM | > 92 | > 43000 nM | 610 nM | 566 nM | 7950 nM | 6510 nM | 6250 nM | 6430 nM | 9850 nM | – | – | –
O=C1Nc2ccc(Cl)cc2[C@@](C#CC2CC2)(C(F)(F)F)O1 [EFAVIRENZ] | – | – | ≥ 6300 nM | – | 110 nM | – | 5.4 nM | 32 nM | 66 nM | 5.7 nM | 222 nM | 104 nM | – | – | –
Cc1ccnc2c1NC(=O)c1cccnc1N2C1CC1 [NEVIRAPINE] | 1320 nM | – | ≥ 15000 nM | – | ≥ 15000 nM | 102 nM | 162 nM | 2030 nM | – | > 15000 nM | > 15000 nM | > 15000 nM | – | – | –
